Paper PMC5940653 (Leukemia, 2018)

Tested on: STAT3/5 phosphorylation in NK-S1 cells
Test: Wash-out assay
Format: cell-based
Details: NK-S1, 1.0 μM pre-treatment for 2 h
Outline: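 NK-S1 cells were grown in DMEM with 10% FBS and 10% equine serum, seeded at 2.5 × 10^6 per well, and exposed to 1.0 µM test compound or DMSO for 2 h. Cells were washed twice in PBS and resuspended in complete medium without inhibitor. They were harvested at washout and 0.5, 1, 2 and 4 h later. Phospho- and total STAT3/5 were immunoblotted, 15 μg protein per lane.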

Compound: C[C@@H]1CCN(C(=O)CC#N)C[C@@H]1N(C)c1ncnc2[nH]ccc12 [Tofacitinib]
- recovery of phosphorylated STAT3/5 activity post inhibitor washout: within half an hour
